Compounds with a hit are over-represented: about 2.5% of the library has one in this group of screens.
SIAE primary = human SIAE inhibitors, primary screen, biochemical, fluorescence polarization, FP-Rh probe, 1536-well HTS; SIAE FP-Rh probe binding; AID 1053197, 2014; inhibition, % at 9.66 µM; Sialate O-acetylesterase (Homo sapiens), Q9HAT2; 370,000 compounds, 0.69% hits;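 active = inhibition above a cutoff: mean of compounds within the control limits plus 3 SD of those, cut at about 17% in these data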;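 also: 0% = plate median of compound wells and 100% = probe without SIAE protein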
PRMT1 inh = PRMT1 methyltransferase inhibitors, primary screen, biochemical, fluorescence polarization; recombinant PRMT1, activity-based probe fluorescence polarization; inhibition, % at 2.79 µM; 370,000 compounds, 1.3% hits; AID 652257, 2013;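 active = inhibition above about 21% made by adding two undisclosed values, limit read from the data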
TCR CD3 inh = inhibitors of human TCR-CD3 interaction, primary screen, biochemical, fluorescence, TAMRA-labeled TCR probe. T-cell receptor (TCR). inhibition, % at 9.4 µM. 360,000 compounds, 0.37% hits. AID 651800, 2012; in the data active = inhibition above about 19%;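 also: recombinant mutant TCR 2C K166C tagged with TAMRA read by polarization; 0% = receptor in buffer alone and 100% = receptor with positive control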
ABHD4 inh = ABHD4 inhibitors, primary screen, biochemical, fluorescence polarization, mouse | (Lyso)-N-acylphosphatidylethanolamine lipase (Mus musculus), Q8VD66 | purified mABHD4, FP-Rh probe fluorescence polarization | inhibition, % at 8.92 µM | 370,000 compounds, 0.54% hits | AID 720543, 2013;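 active = inhibition exceeding the mean over every tested compound plus 3 SD, cut at about 30% in these data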;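 also: 0% = plate median of compound wells and 100% = S159A mutant with DMSO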
Target sequence (Q8VD66 whole entry, looked up): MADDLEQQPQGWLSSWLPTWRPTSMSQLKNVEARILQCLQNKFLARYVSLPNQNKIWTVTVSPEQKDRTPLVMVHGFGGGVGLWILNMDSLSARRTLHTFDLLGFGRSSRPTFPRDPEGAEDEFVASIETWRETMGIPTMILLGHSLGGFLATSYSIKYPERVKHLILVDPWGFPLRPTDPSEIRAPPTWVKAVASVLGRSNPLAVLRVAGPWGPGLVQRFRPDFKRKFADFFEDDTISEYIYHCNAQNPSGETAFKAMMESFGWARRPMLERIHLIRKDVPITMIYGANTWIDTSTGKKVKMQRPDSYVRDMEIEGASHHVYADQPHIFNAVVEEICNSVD
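System: mouse ABHD4 enzyme, wild type / Medium: HEPES pH 7.0, NaCl, Pluronic buffer / Reagent: FP-Rh activity-based fluorescent probe / Control set: S159A mutant high control, sample median low control / Detection: fluorescence polarization with parallel and perpendicular emission, 525/598 nm / Schedule: 45 min + 60 min at 25 °C / Compound dosing: 8.92 µM, single dose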
HTRA1 inh = HTRA1 serine protease inhibitors, primary screen, biochemical, fluorescence polarization, HTS; Q92743; recombinant HTRA1, FP-rhodamine activity-based probe; inhibition, % at 5.96 µM; 340,000 compounds, 0.5% hits; in the data active = inhibition above about 36%;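 also: 0% = enzyme with DMSO and 100% = wells lacking enzyme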
SIAE confirm = human SIAE inhibitors, retest, confirmation, biochemical, fluorescence polarization, FP-Rh probe, triplicate; shares compounds with SIAE primary; SIAE FP-Rh activity-based probe; inhibition, % at 9.66 µM; 2,300 compounds, 13% hits; AID 1117263, 2014;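 active = mean inhibition of the replicates above the hit cutoff set in the primary screen, cut at about 17% in these data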;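 also: 0% = SIAE with DMSO and probe and 100% = probe without SIAE; inhibitors lower polarization as more probe stays unbound to SIAE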
Starred values were filed as active, the others as inactive; . = no result shown.

SMILES	SIAE primary	PRMT1 inh	TCR CD3 inh	ABHD4 inh	HTRA1 inh	SIAE confirm
CCOc1ccc(N(C(C)C(=O)N2CCCCCC2)S(C)(=O)=O)cc1 (stereo unspecified)	18*	0	9	1	5	-2
Cc1c(NC(=S)NC(=O)C(c2ccccc2)c2ccccc2)cccc1C(=O)O	17*	-1	2	4	-1	-4
O=C(Cc1ccc(Cl)c(Cl)c1)Nc1ccc(S(=O)(=O)Nc2ccon2)cc1	-10	4	.	-8	.	.
Cc1cccc(/C(N)=N/OC(=O)c2ccc(F)cc2)c1	20*	2	-3	3	2	-1
CN(c1ccc(OCC(=O)OCC(=O)Nc2ccc([N+](=O)[O-])cc2)cc1)S(=O)(=O)c1cccs1	40*	4	2	5	-8	26*
CC(=O)Nc1ccccc1OCC(=O)c1cc(C)n(Cc2cccs2)c1C	-7	1	0	2	-13	.
COc1ccc(-c2nc(SCC(=O)N(CC(C)C)c3c(N)n(Cc4ccccc4)c(=O)[nH]c3=O)n[nH]2)cc1	5	4	2	3	-6	.
Cc1[nH]c2ccccc2c1/C=N/NC(=O)c1cccc(S(=O)(=O)Nc2ccccc2Cl)c1	37*	2	-5	21	6	11
CC(C)CCCC(C)CCOC(=O)CN1CCCC1 (stereo unspecified)	18*	-3	5	1	3	-1
CCc1noc(C)c1C(=O)NNC(=O)c1cc(OC)cc(OC)c1	0	2	-4	-4	-2	.
O=[N+]([O-])c1ccc(NC2CCCC2)cc1	19*	0	3	4	-9	1
Cc1ccc(S(=O)(=O)NNC(=S)NC(=O)c2ccc([N+](=O)[O-])cc2)cc1	-2	8	-1	4	-1	.
COc1ccc(CNC(=O)Nc2cccc(Cl)c2)cc1	.	.	.	.	-17	.
CCOC(=O)c1cccc(NC(=O)COc2nsnc2N2CCOCC2)c1	-4	-4	1	-5	-2	.
Cc1ccc(S(=O)(=O)CC(N)=O)cc1	-8	-1	-5	-4	-2	.
Cc1ccc(CN2CCN(Cc3cc(=O)c4ccccc4[nH]3)CC2CCO)o1 (stereo unspecified)	17*	-2	0	0	0	-10
COc1cc(C(=O)N(C)CCOc2ccc(C)cc2)ccc1OC1CCN(C(C)=O)CC1	3	2	-14	-3	3	.
Cc1noc(C)c1COc1ccc(C(=O)NCCc2ccc(F)cc2)cc1	2	-4	3	-2	-3	.
CCNC(=S)NNC(=O)c1ccc(OC)cc1	17*	-2	2	-4	3	7
Cc1c(CCNC=O)cc(C)c2c3c(oc12)CCCC3	89*	-1	-1	-1	-19	5
Cc1cc(C)c2[nH]c(C(=O)Nc3ccc4c(c3)OCO4)cc2c1	18*	-2	1	12	9	0
CN(Cc1ccccc1)C(=O)CN1C(=O)NC2(CCCC2)C1=O	1	2	-6	6	-3	.
CC(C)c1ccc(OCC(=O)NC2CC(C)(C)NC(C)(C)C2)c(Br)c1	18*	0	9	3	3	-4
COc1ccc(Cl)cc1NC(=S)NCCc1ccc(S(N)(=O)=O)cc1	36*	-1	5	-3	-6	2
CN(C(=O)c1cccc(N2C(=O)C3C4C=CC(C4)C3C2=O)c1)C1CCCCC1 (stereo unspecified)	19*	-3	4	-1	6	3
CCOC(=O)N1CCC(NC(=O)C2CCN(C(=O)N3CC(C)Oc4ccccc43)CC2)CC1 (stereo unspecified)	20*	0	-6	0	0	-5
CC(C(Sc1ccccc1N)c1ccccc1)[N+](=O)[O-] (stereo unspecified)	17*	53*	-4	11	-1	10
O=C(COC(=O)/C=C/c1ccccc1)NNC(=O)c1ccc([N+](=O)[O-])cc1	-5	3	-6	-10	-1	.
